The results in this text go back to PubChem BioAssay.

Experiment [1] can be described thus: inhibitors of TNFa-induced NFkB p65 translocation, primary screen, imaging, HUVEC, MLSMR starter and 10KST1 sets (AID 438;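 active = inhibition above 20% together with a positive visual image hit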;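 also: compound added about 3h40 before a 20 min TNFalpha stimulation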;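 as to inhibition: signal is the nuclear over cytoplasmic p65 intensity ratio per well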). To be noted: HUVEC TNFa-induced p65 nuclear translocation; cell count: measured here: nuclei count (cytotoxicity indicator), at 2.08 µM; inhibition: at 2 µM, stronger effect = higher value, 0% TNFa-plus-vehicle, 100% no-TNFa wells.
Experiment [2] can be described thus: reduction of polyQ htt aggregates in cells – imaging, exon1htt(103Q)mCFP cells, high-content imaging, primary screen (AID 483;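 active = visual image review flags a hit and inhibition of aggregation exceeds 20%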;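 also: compound exposure lasted 3 days before fixation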;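 as to nuclei count: percent of the per-plate median nuclei count of sample wells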). To be noted: exon1htt(103Q)mCFP cell line, aggregate imaging, at 2 µM; inhibition of aggregation: stronger effect = higher value; nuclei count: measured here: cell count, toxicity.
Experiment [3] is described as follows: endothelial E-selectin expression blockers – imaging, HUVEC, immunofluorescence, MLSMR starter and 10KST1 sets, primary screen (AID 487;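 active = visually confirmed hit in the image check and inhibition above 20%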;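 as to inhibition: signal is fraction of cell area covered by stained E-selectin grains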;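 as to nuclei count: 100% = median nuclei count of all wells on the same plate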). To be noted: HUVEC TNFalpha-induced E-selectin immunofluorescence imaging, at 2 µM; inhibition: stronger effect = higher value; nuclei count: measured here: cell number, toxicity.
For experiment [4], the target named is Voltage-gated potassium channel subunit beta-2 (Rattus norvegicus) (UniProt P62483). The experiment can be described thus: inhibitors of rat Kvbeta2 reductase activity – biochemical, NADPH fluorescence, primary screen (AID 622;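 active = fluorescence slope higher than the sample average by over 3 SD, cut at about -0.22 in these data, passing the limit was not always enough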;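 also: slope of raw intensity against log time taken from 70 to 1610 s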). To be noted: recombinant KvBeta, 4-cyanobenzaldehyde reduction, at 10 µM, stronger effect = higher value.
Experiment [5] shares this target. The experiment is described as follows: enhancers of rat Kvbeta2 NADPH turnover – biochemical, NADPH fluorescence, primary screen (AID 623;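 active = NADPH fluorescence slope more negative than the mean of all samples by about 3 SD, 99.7% confidence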;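 also: fluorescence intensity change per second fitted from 20 to 320 s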). To be noted: Recombinant KvBeta, NADPH fluorescence decrease slope, 10 min; at 10 µM; stronger effect = lower value.
Experiment [6] has as its target Muscarinic acetylcholine receptor M4 (Homo sapiens) (UniProt P08173). The experiment can be described thus: M4-linked GIRK flux change, two-sided – cell-based, HEK293 M4/GIRK, thallium flux, BTC-AM, M4 allosteric agonist project, primary screen (AID 625;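 active = fluorescence slope after compound addition differing from the mean of all tested samples at 99.7% confidence, mostly higher but some lower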;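 also: thallium influx through GIRK channels coupled to M4 in HEK293 cells with BTC-AM dye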). To be noted: at 10 µM, actives lie on both sides. Put shortly:
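System: HEK293 cells with M4 receptor and GIRK channels | Incubation: Cells overnight at 37 °C, BTC-AM loading 1 h, reads 2 min total | Technique: Kinetic BTC-AM fluorescence sampled at 1 Hz, 10 s pre-addition baseline | Measure: Post-addition slope, 15–24 s, of baseline-normalized fluorescence | Control set: Carbachol positive, DMSO negative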

A short description of experiment [7]: blockers of RIG-like receptor reporter activation – cell-based, Sendai virus stimulus, luciferase, 10K MLSCN set, TLR/RLR signaling modifier project, primary screen (AID 602276).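 Also: firefly luciferase from ISG56 promoter only with Renilla not read in this screen; 0% = Sendai virus plus DMSO and 100% = medium plus DMSO without virus.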 To be noted: HEK293 RL24 IRF3 luciferase reporter, at 10 µM, stronger effect = higher value. (In a reporter assay the amount or activity of a reporter protein is the signal.)
Experiment [8] is described as follows: TLR3 IRF3 reporter activation blockers – cell-based, poly I:C stimulus, luciferase, 10K MLSCN set, primary screen (AID 602277;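 active = inhibition of the reporter signal at or above 50%; inactive = inhibition below 50%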). To be noted: HEK293-TLR3 RL24 IRF3 luciferase reporter, at 10 µM, stronger effect = higher value.

Calls of active or inactive are those of the source.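 The calls were made as follows, unless noted: active = inhibition at or above 50% at 10 µM; inactive = inhibition below 50%.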

Muscarinic acetylcholine receptor M4 (Homo sapiens), sequence (P08173 whole entry, looked up): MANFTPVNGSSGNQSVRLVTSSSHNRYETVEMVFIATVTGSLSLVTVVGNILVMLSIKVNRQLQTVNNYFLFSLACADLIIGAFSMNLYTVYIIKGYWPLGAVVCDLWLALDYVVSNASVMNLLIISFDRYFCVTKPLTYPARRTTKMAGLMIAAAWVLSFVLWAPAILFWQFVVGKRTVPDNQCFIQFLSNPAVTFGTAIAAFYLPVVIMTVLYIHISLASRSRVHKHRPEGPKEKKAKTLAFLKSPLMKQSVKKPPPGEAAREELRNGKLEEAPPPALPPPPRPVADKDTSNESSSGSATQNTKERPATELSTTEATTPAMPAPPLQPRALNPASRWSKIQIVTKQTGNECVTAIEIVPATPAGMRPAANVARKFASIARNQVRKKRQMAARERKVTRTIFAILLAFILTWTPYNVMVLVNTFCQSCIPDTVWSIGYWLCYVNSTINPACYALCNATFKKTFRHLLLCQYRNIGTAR
Voltage-gated potassium channel subunit beta-2 (Rattus norvegicus), sequence (P62483 whole entry, looked up): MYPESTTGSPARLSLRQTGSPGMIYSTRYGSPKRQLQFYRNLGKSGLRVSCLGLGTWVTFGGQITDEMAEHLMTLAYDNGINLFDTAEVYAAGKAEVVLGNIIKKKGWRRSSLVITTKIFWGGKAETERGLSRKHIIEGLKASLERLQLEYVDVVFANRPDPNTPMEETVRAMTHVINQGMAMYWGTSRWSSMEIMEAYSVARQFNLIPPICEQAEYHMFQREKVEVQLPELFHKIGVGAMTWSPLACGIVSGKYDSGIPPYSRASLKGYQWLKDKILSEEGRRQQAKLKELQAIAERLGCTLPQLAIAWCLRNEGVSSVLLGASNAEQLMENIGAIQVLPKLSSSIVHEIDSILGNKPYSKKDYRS

One may read the inhibition as the relative decrease from the control value, in per cent. In the case of `CC1CCCC(NC(=O)CN2CCN(Cc3ccc(Cl)cc3)C2=O)C1C` (centres undefined), the cell count in experiment [1] worked out at 512. In addition, the inhibition is -6% (inactive) in experiment [1], -27.1% (inactive) in experiment [3], 14.7% (inactive) in experiment [7] and 20.9% (inactive) in experiment [8]. In addition, the inhibition of aggregation in experiment [2] was -24.6% (inactive). In addition, the nuclei count in experiment [2] stood at 58.8%; in experiment [3], 98%. In addition, the fluorescence slope in experiment [4] is -0.553 (inactive); in experiment [6] it was 0.00646 (inactive). Besides, the NADPH fluorescence slope in experiment [5] was -3.7e-05 (inactive).
Take `Fc1ccccc1-c1nc(-c2ccccc2)no1`: the cell count in experiment [1] was 632. In addition, the inhibition is 13.8% (inactive) in experiment [1], -5.4% (inactive) in experiment [3], -27.9% (inactive) in experiment [7] and -60% (inactive) in experiment [8]. Moreover, the inhibition of aggregation in experiment [2] was 3.3% (inactive). The nuclei count in experiment [2] was determined as 103%; in experiment [3], 97.2%. For the same compound, the results for the fluorescence slope in experiment [4] and in experiment [6] were -0.554 (inactive) and 0.00608 (inactive), respectively. Moreover, in experiment [5], the NADPH fluorescence slope is -7.9e-05 (inactive).
As to `O=c1cc(-c2ccc(Cl)cc2)[nH][nH]1`, in experiment [1], the cell count was 523. Further, the inhibition is -2.4% (inactive) in experiment [1], 54.7% (inactive) in experiment [3], 15.8% (inactive) in experiment [7] and -16.8% (inactive) in experiment [8]. For the same compound, the inhibition of aggregation in experiment [2] is 10.1% (inactive). Besides, the nuclei count in experiment [2] worked out at 104%; in experiment [3] it was 47.1%. The fluorescence slope is -0.27 (inactive) in experiment [4] and 0.00862 (inactive) in experiment [6]. Moreover, the NADPH fluorescence slope in experiment [5] was -4.3e-05 (inactive).
Turning to `CC(=O)Nc1c(Cl)n(C(C)=O)c2ccccc12`, the cell count in experiment [1] came to 432. Further, the inhibition is -1% (inactive) in experiment [1], -3.8% (inactive) in experiment [3], 27.6% (inactive) in experiment [7] and 21% (inactive) in experiment [8]. Besides, in experiment [2], the inhibition of aggregation is -9.1% (inactive). The nuclei count in experiment [2] came to 100%; in experiment [3], 103%. Moreover, the fluorescence slope was -0.304 (inactive) in experiment [4] and 0.00935 (inactive) in experiment [6]. In experiment [5], the NADPH fluorescence slope was -2.6e-05 (inactive).
On to `Cn1c(=O)cc(SCC(=O)N2CCOCC2)c2ccc(Cl)cc21`, for which the cell count in experiment [1] stood at 442. For the same compound, the inhibition in experiment [1] was -3.9% (inactive); in experiment [3] it was 52.1% (inactive); in experiment [7], 15% (inactive); in experiment [8], 23.4% (inactive). Further, the inhibition of aggregation in experiment [2] is -3.2% (inactive). The nuclei count in experiment [2] came to 89.4%; in experiment [3] it was 92.6%. Also, the fluorescence slope in experiment [4] is -0.557 (inactive); in experiment [6], 0.00569 (inactive). In addition, in experiment [5], the NADPH fluorescence slope is -5.8e-05 (inactive).
On to `CCCOc1ccc(C2c3c(oc4ccccc4c3=O)C(=O)N2CCCN2CCOCC2)cc1` (centres undefined), for which the cell count in experiment [1] is 559. Besides, the inhibition in experiment [1] is 16.8% (inactive); in experiment [3] it was -18.5% (inactive); in experiment [7], 11.7% (inactive); in experiment [8], 21.3% (inactive). Moreover, the inhibition of aggregation in experiment [2] is 26.2% (inactive). Further, the nuclei count in experiment [2] came out at 100%; in experiment [3], 101%. For the same compound, the fluorescence slope in experiment [4] was -0.413 (inactive); in experiment [6], 0.00521 (inactive). Further, the NADPH fluorescence slope in experiment [5] is -1.1e-05 (inactive).
`CCCc1nc2ccccc2c2nc(N)nn12`: the cell count in experiment [1] is 435. For the same compound, the inhibition in experiment [1] is 7.7% (inactive); in experiment [3], 21.4% (inactive); in experiment [7] it was 13.7% (inactive); in experiment [8] it was 12.1% (inactive). In addition, in experiment [2], the inhibition of aggregation is 13.1% (inactive). Further, the nuclei count in experiment [2] is 82.1%; in experiment [3], 101%. The fluorescence slope was -0.458 (inactive) in experiment [4] and 0.00513 (inactive) in experiment [6]. The NADPH fluorescence slope in experiment [5] was 3.4e-05 (inactive).
Consider `Cc1ccc(NC(=O)C2CCCN2C(=O)Oc2ccccc2)cc1` (centres undefined), for which the cell count in experiment [1] came out at 344. Moreover, the inhibition was 6% (inactive) in experiment [1], 26.5% (inactive) in experiment [3], 5.65% (inactive) in experiment [7] and 12.3% (inactive) in experiment [8]. Further, in experiment [2], the inhibition of aggregation was 3.9% (inactive). Further, the results for the nuclei count in experiment [2] and in experiment [3] were 88.6% and 79.2%, respectively. In addition, the results for the fluorescence slope in experiment [4] and in experiment [6] were -0.41 (inactive) and 0.00654 (inactive), respectively. For the same compound, the NADPH fluorescence slope in experiment [5] was -6.8e-06 (inactive).
For the compound `CCOC(=O)C1CCN(C(=O)c2ccc(OC)cc2OC)CC1`, the cell count in experiment [1] is 676. Besides, the inhibition in experiment [1] is -5.3% (inactive); in experiment [3], 43.5% (inactive); in experiment [7], 20% (inactive); in experiment [8] it was 20.5% (inactive). The inhibition of aggregation in experiment [2] was 0.1% (inactive). Also, the nuclei count came to 97.6% in experiment [2] and 86.8% in experiment [3]. For the same compound, the results for the fluorescence slope in experiment [4] and in experiment [6] were -0.566 (inactive) and 0.00429 (inactive), respectively. In addition, the NADPH fluorescence slope in experiment [5] is 5.6e-06 (inactive).
For the compound `COc1ccc(N(CC(=O)N2c3ccccc3CC2C)S(=O)(=O)c2c(C)noc2C)cc1` (centres undefined), the cell count in experiment [1] is 539. Moreover, the inhibition in experiment [1] was -5.8% (inactive); in experiment [3], -62.5% (inactive); in experiment [7], 14.5% (inactive); in experiment [8], 30.9% (inactive). Besides, the inhibition of aggregation in experiment [2] was -18.3% (inactive). In addition, the nuclei count in experiment [2] was 118%; in experiment [3], 116%. Besides, the fluorescence slope is -0.395 (inactive) in experiment [4] and 0.00594 (inactive) in experiment [6]. In addition, the NADPH fluorescence slope in experiment [5] was 9.4e-05 (inactive).
Consider `COc1ccccc1-c1cc(C(=O)NCCCn2ccnc2)no1`, for which the cell count in experiment [1] was determined as 459. The inhibition in experiment [1] is -15.2% (inactive); in experiment [3], 49.5% (inactive); in experiment [7], 5.02% (inactive); in experiment [8], 36% (inactive). The inhibition of aggregation in experiment [2] was -15.7% (inactive). Besides, the nuclei count in experiment [2] is 106%; in experiment [3], 90%. The values for the fluorescence slope in experiment [4] and in experiment [6] were -0.291 (inactive) and 0.00777 (inactive), respectively. Further, the NADPH fluorescence slope in experiment [5] is -2.7e-05 (inactive).
Consider `CCOC(=O)c1[nH]cc(-c2ccccc2)c1N1CCOCC1`, for which the cell count in experiment [1] turned out to be 398. Also, the inhibition in experiment [1] was -3.5% (inactive); in experiment [3], -131% (inactive); in experiment [7], 4.95% (inactive); in experiment [8], 15.7% (inactive). In experiment [2], the inhibition of aggregation was 0.7% (inactive). Further, the nuclei count came out at 110% in experiment [2] and 100% in experiment [3]. Moreover, the fluorescence slope in experiment [4] is -0.541 (inactive); in experiment [6] it was 0.00498 (inactive). In addition, in experiment [5], the NADPH fluorescence slope is -4.5e-05 (inactive).
As to `C#CCN1C(=O)C(O)(CC(=O)c2cccc(OC)c2)c2ccccc21` (centres undefined), the cell count in experiment [1] was 429. Further, the inhibition in experiment [1] is 1.2% (inactive); in experiment [3], -130% (inactive); in experiment [7] it was 10.4% (inactive); in experiment [8], 14.1% (inactive). Further, the inhibition of aggregation in experiment [2] was -0.5% (inactive). The nuclei count was 96.2% in experiment [2] and 163% in experiment [3]. In addition, the fluorescence slope was -0.337 (inactive) in experiment [4] and 0.00596 (inactive) in experiment [6]. Also, the NADPH fluorescence slope in experiment [5] is -6.5e-05 (inactive).
In the case of `CCN(CC)c1ccc2c(c1)CCCN2`, in experiment [1], the cell count is 669. Besides, the inhibition is 6.8% (inactive) in experiment [1], -36.1% (inactive) in experiment [3], 8.33% (inactive) in experiment [7] and 1.7% (inactive) in experiment [8]. Moreover, the inhibition of aggregation in experiment [2] was 2.8% (inactive). For the same compound, the nuclei count was determined as 91% in experiment [2] and 126% in experiment [3]. In addition, the fluorescence slope in experiment [4] was -0.559 (inactive); in experiment [6], 0.00991 (inactive). Further, the NADPH fluorescence slope in experiment [5] is 3.7e-05 (inactive).
